{"data": "Measurements gathered from unrelated publications", "RPS6KA1": "Ribosomal protein S6 kinase alpha-1 (RPS6KA1, Homo sapiens, UniProt Q15418)", "RPS6KA1 C-terminal kinase domain": "Ribosomal protein S6 kinase alpha-1, C-terminal kinase domain (RPS6KA1, Homo sapiens, UniProt Q15418)", "RPS6KA1 N-terminal kinase domain": "Ribosomal protein S6 kinase alpha-1, N-terminal kinase domain (RPS6KA1, Homo sapiens, UniProt Q15418)", "note": "Protocols differ between the studies behind these lines."}
{"Compound": "COc1cc(Nc2cnc(C#N)c(O[C@H](C)CN(C)C)n2)ncc1-c1cnn(C)c1", "target": "RPS6KA1", "assay": "enzyme activity, inhibitor, radiometric", "setting": "1 µM", "quantity": "remaining activity", "result": "4%"}
{"Compound": "Cc1sc(C(=O)NC2COC2)cc1-n1cc(NC(=O)Nc2c(F)cccc2Cl)cn1", "target": "RPS6KA1", "assay": "enzyme activity, inhibitor", "setting": "10 µM", "quantity": "remaining activity", "result": "93.2%"}
{"Compound": "O=C(NCc1ncc(C(F)(F)F)cc1Cl)c1ccc2c(c1)C1(CCS(=O)(=O)CC1)[C@@H](C1CC1)N2S(=O)(=O)c1ccc(F)cc1", "target": "RPS6KA1 C-terminal kinase domain", "assay": "cell-free assay, competition with immobilised ligand", "setting": "1 µM", "quantity": "remaining binding", "result": "100%"}
{"Compound": "CN(C)c1ncc(F)c(-c2cnn3ncccc23)n1", "target": "RPS6KA1 C-terminal kinase domain", "assay": "binding, competition with immobilised ligand", "setting": "1 µM", "quantity": "remaining binding", "result": "100%"}
{"Compound": "CCC(=N\\O)/C(C)=C/c1ccc(F)cc1", "target": "RPS6KA1 C-terminal kinase domain", "assay": "cell-free assay, competition with immobilised ligand", "setting": "1 µM", "quantity": "remaining binding", "result": "100%"}
{"Compound": "COc1cc2c(N3CCN(C(=O)Nc4ccc(OC(C)C)cc4)CC3)ncnc2cc1OCCCN1CCCCC1", "target": "RPS6KA1", "assay": "cell-free assay", "setting": "0.5 µM", "quantity": "remaining signal", "result": "94.8%"}
{"Compound": "COc1cc(Cl)c(C(=O)N[C@@H](CN[C@H]2CC[C@@H](N)CC2)Cc2ccc(C#N)cc2)cc1-c1ccc(CN[C@H](C)c2ccc(C)cc2)o1", "target": "RPS6KA1", "assay": "enzyme activity, inhibitor", "setting": "1 µM", "quantity": "remaining activity", "result": "85%"}
{"Compound": "CC(C)(O)c1cncc(-c2nc3ccc(F)cc3n2C2CC2)c1", "target": "RPS6KA1 C-terminal kinase domain", "assay": "cell-free assay, competition with immobilised ligand", "setting": "1 µM", "quantity": "remaining binding", "result": "100%"}
{"Compound": "O=C1Nc2ccc(Cl)cc2C1=Cc1cc(Cl)c(O)c(Cl)c1", "target": "RPS6KA1", "assay": "cell-free assay", "setting": "0.5 µM", "quantity": "remaining signal", "result": "48.4%"}
{"Compound": "CN(C)c1nccc(-c2cnn3ncccc23)n1", "target": "RPS6KA1 N-terminal kinase domain", "assay": "binding, competition with immobilised ligand", "setting": "1 µM", "quantity": "remaining binding", "result": "100%"}
{"Compound": "CCCOc1ccc(OC)c(F)c1C(=O)c1ccc(C(=O)N[C@@H]2CNC[C@H]2NC(=O)c2ccc3[nH]ncc3c2)cc1", "target": "RPS6KA1", "assay": "enzyme activity, inhibitor", "setting": "10 µM", "quantity": "remaining activity", "result": "29%"}
{"Compound": "O=C(N[C@H]1CCCCC/C=C\\C2C[C@@]2(C(=O)O)NC(=O)[C@@H]2C[C@@H](Oc3ccncc3)CN2C1=O)OC1CCCC1 (stereo partly shown)", "target": "RPS6KA1 N-terminal kinase domain", "assay": "binding, competition with immobilised ligand", "setting": "1 µM", "quantity": "remaining binding", "result": "100%"}
{"Compound": "Cn1cncc1C1=CN(c2ncnc3[nH]cnc23)CCS1", "target": "RPS6KA1", "assay": "enzyme activity, inhibitor, radiometric", "setting": "50 nM", "quantity": "inhibition", "result": "13%"}
{"Compound": "CNc1cccc2cc(C(=O)Nc3ccc(C(=O)O)cc3)c(=O)[nH]c12", "target": "RPS6KA1", "assay": "enzyme activity, inhibitor", "setting": "10 µM", "quantity": "inhibition", "result": "16%"}
{"Compound": "Cn1c(=O)n(-c2ccc(C(C)(C)C#N)cc2)c2c3cc(-c4cnc5ccccc5c4)ccc3ncc21", "target": "RPS6KA1", "assay": "enzyme activity, inhibitor", "setting": "10 µM", "quantity": "remaining activity", "result": "97%"}
{"Compound": "C#Cc1cccc(Nc2ncnc3cc(OCCOC)c(OCCOC)cc23)c1", "target": "RPS6KA1", "assay": "cell-free assay", "setting": "0.5 µM", "quantity": "remaining signal", "result": "97.6%"}
{"Compound": "CCCCN(CCCC)C(=O)CN1C[C@H](c2cc(OC)c3c(c2)OCO3)[C@@H](C(=O)O)[C@@H]1CC(C)(C)CCC", "target": "RPS6KA1 N-terminal kinase domain", "assay": "cell-free assay, competition with immobilised ligand", "setting": "1 µM", "quantity": "remaining binding", "result": "97.7%"}
{"Compound": "C=CC(=O)Nc1cc(Nc2nccc(Nc3cc(Cl)c(F)cc3C(C)(C)O)n2)c(OC)cc1N1CC[C@@H](N(C)C)C1", "target": "RPS6KA1", "assay": "enzyme activity, inhibitor", "setting": "1 µM", "quantity": "inhibition", "result": "9%"}
{"Compound": "Nc1nc(Nc2ccccc2)sc1C(=O)c1c(F)cccc1F", "target": "RPS6KA1", "assay": "enzyme activity, inhibitor", "setting": "10 µM", "quantity": "remaining activity", "result": "29%"}
{"Compound": "c1ccc(CNc2nc(N3CCOc4ccccc43)nc3c2CCCC3)cc1", "target": "RPS6KA1 C-terminal kinase domain", "assay": "target engagement in cells, inhibitor, chemoproteomics", "setting": "20 mM", "quantity": "inhibition", "result": "-6.9%"}
{"Compound": "COc1ccc2cc(OCC3(C(=O)O)CN(C(=O)c4ccc(F)cc4)C3)ccc2c1", "target": "RPS6KA1 C-terminal kinase domain", "assay": "cell-free assay, competition with immobilised ligand", "setting": "1 µM", "quantity": "remaining binding", "result": "100%"}
{"Compound": "CNC(=O)c1cc(Oc2ccc(NC(=O)Nc3ccc(Cl)c(C(F)(F)F)c3)cc2)ccn1", "target": "RPS6KA1", "assay": "enzyme activity, inhibitor", "setting": "0.3 µM", "quantity": "inhibition", "result": "5%"}
